Only some compounds are listed: those with a hit (about 1.8% of all), similar ones and a draw of the others.
SUMO HTRF inh: SUMOylation inhibition; P63279; HTRF SUMOylation assay, SAE1/SAE2 + UBC9, in vitro; inhibition, % at 35 µM; 290,000 compounds, 0.36% hits; AID 2006; in the data active = inhibition above about 50%, passing the limit was not always enough
Target sequence (P63279 whole entry, looked up): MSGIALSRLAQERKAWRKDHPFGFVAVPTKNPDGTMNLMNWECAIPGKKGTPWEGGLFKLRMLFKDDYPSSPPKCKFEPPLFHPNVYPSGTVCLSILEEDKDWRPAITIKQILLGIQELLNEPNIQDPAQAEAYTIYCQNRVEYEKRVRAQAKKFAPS
HNF4A DNA FP: change in binding of human HNF4 alpha to DNA; P41235; HNF4a-FITC DNA binding, fluorescence polarization, 1 h; activity change, % at 10 µM; 360,000 compounds, 0.3% hits; AID 1224865; in the data active = activity change above about 30%, passing the limit was not always enough
SENP1 FRET inh: SENP1 (human) catalytic domain inhibition. Q9P0U3. recombinant SENP1 catalytic domain, CyPet-SUMO1-YPet FRET cleavage. inhibition, % at 10 µM. 360,000 compounds, 0.21% hits;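 active = inhibition at least 30% at 10 µM, raw YFP signal under a set limit, fluorescence ratio 0.5 to 1.5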;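 note: 0% = enzyme with DMSO and 100% = no enzyme wells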
Target sequence (Q9P0U3 419-644 limits assumed): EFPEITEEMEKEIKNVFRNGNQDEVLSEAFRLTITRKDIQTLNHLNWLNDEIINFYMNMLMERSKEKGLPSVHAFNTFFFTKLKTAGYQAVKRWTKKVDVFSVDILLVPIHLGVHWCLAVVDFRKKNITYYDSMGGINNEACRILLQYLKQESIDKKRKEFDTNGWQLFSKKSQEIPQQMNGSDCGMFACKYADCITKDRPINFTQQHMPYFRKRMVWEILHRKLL
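Controls: no-enzyme wells low, DMSO-plus-enzyme wells high control. Test system: human recombinant His6-tagged SENP1 catalytic domain enzyme. Reagent: SFCypet-SUMO1-SFYpet FRET protein substrate, 25 nM final. Doses: one dose per compound, 10 µM, 0.5% DMSO. Detection: FRET, CFP and YFP emission. Timing: 50 min reaction at room temperature.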
Rpn11 block: Rpn11 (human) deubiquitinase inhibition. human 26S proteasome, Ub4-pepOG fluorescence polarization; 20S core pre-blocked with epoxomicin. calls only at 20 µM. 360,000 compounds, 0.59% hits. AID 588493;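 active = inhibition at 20 µM, scaled to each plate's controls, above about 33%, limit read from the data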
Target sequence (O00487 whole entry, looked up): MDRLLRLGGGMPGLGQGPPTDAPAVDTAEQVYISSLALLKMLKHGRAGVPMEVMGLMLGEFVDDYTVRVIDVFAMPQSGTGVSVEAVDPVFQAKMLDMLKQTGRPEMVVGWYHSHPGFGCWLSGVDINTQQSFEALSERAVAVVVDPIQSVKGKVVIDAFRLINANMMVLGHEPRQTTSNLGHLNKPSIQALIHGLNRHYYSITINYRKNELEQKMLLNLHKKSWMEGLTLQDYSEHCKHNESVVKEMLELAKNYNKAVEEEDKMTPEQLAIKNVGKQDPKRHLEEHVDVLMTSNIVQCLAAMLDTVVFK
TPT1 inh: C. albicans TPT1 enzyme inhibition | recombinant caTPT1, FP RNA substrate dephosphorylation | inhibition, % at 5 µM | 300,000 compounds, 0.81% hits;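 active = inhibition above the mean of all tested compounds plus 3 SD, set per screening campaign, cut at about 24% in these data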;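 note: plate controls were DMSO alone for no effect and ferristatin control at 100 nM for full effect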
CSN deneddyl inh: CSN deneddylation inhibition. 360,000 compounds, 0.38% hits. Purified CSN, SCF-Nedd8-OG deneddylation, fluorescence polarization. Q92905. inhibition, % at 12.5 µM;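 active = pattern-corrected inhibition above about 35%, with an unprinted fluorescence ratio check between 0.5 and 1.5, limit read from the data, passing the limit was not always enough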;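 note: 0% = enzyme with substrate and 100% = substrate without enzyme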
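assay system = purified human Csn5 enzyme expressed in HEK293T cells | amount = 0.24 nM enzyme | buffer or medium = Tris/NaCl/DTT buffer, pH 7.5 | reagent = 10 nM SCFSkp2-Nedd8OG | compound = one concentration, 12.5 µM, 0.25% DMSO | times = 90 min reaction at room temperature | signal = FP | read-out basis = % inhibition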
caTPT1 confirm: TPT1 (C. albicans) inhibition, confirmation | shares compounds with TPT1 inh | recombinant caTPT1, fluorescence polarization, RNase T1 coupled | inhibition, % at 5 µM | 2,400 compounds, 74% hits;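 active = inhibition above the primary screen limit, the mean inhibition of all tested compounds plus 3 SD, cut at about 25% in these data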
RNase T1 counter: counter-screen for TPT1 inhibitors: inhibitors of Aspergillus oryzae RNase T1 | shares compounds with TPT1 inh | RNase T1 cleavage, fluorescence polarization, 1536-well | 2,400 compounds, 83% hits | inhibition, % at 5 µM;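 active = inhibition above the solvent-only control well mean plus 3 SD, limit set per screening run, cut at about 23% in these data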;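 note: plate controls were DMSO wells with enzyme for no effect and wells without RNase T1 for full effect; inhibitors block cleavage so intact labeled substrate keeps polarization high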
Numbers without * were called inactive; i = inactive; x = not tested or not shown.

SMILES | SUMO HTRF inh | HNF4A DNA FP | SENP1 FRET inh | Rpn11 block | TPT1 inh | CSN deneddyl inh | caTPT1 confirm | RNase T1 counter
Cc1nc(-c2coc3cc(C)c(N=O)c(O)c3/c2=N\N)cs1 | -16 | 1 | -14 | i | 80* | 2 | 9 | 15
Cc1cc(/C=C2/C(=O)N(C)C(=S)N2C)c(C)n1C1CC1 | 11 | 12 | -59 | i | 30* | 6 | 46* | 55*
CN(c1ccccc1)S(=O)(=O)c1cccc(C(=O)OCC(=O)Nc2ccc3[nH]c(=O)[nH]c3c2)c1 | x | 2 | -2 | i | 1 | 1 | x | x
CCOC(=O)c1cc(-c2ccc(N3CCOCC3)cc2)nn1-c1ccccc1 | 1 | -4 | 0 | i | -1 | -17 | x | x
C=CCN1C(=O)/C(=C/c2ccc(-c3ccc(F)cc3)o2)SC1=S | 17 | 4 | -27 | i | 81* | 54 | 115* | 120*
O=C1/C(=C/N(C(=O)c2ccco2)c2ccc(Cl)cc2)Sc2ccccc21 | 4 | 13 | -39 | i | 69* | 10 | 70* | 82*
COc1ccc(C2C(C#N)=C(N)N(c3sc4c(c3C#N)CCCC4)C3=C2C(=O)CC(C)(C)C3)cc1 (stereo not given) | -10 | 10 | 12 | i | 28* | 30 | 8 | 6
Oc1c(N=Nc2ccccc2)sc2ccccc12 | 13 | 20 | -16 | i | 23 | 6 | x | x
CN(C)c1ccc(C(=O)Nc2cccc(S(=O)(=O)N3CCCC3)c2)cc1 | x | 0 | -1 | i | x | 0 | x | x
O=C(COc1ccccc1[N+](=O)[O-])N/N=C/c1ccc(O)c([N+](=O)[O-])c1 | -7 | -5 | 3 | i | 61* | 1 | 9 | 12
Cc1noc(C)c1COC(=O)c1csc2c1CCCC2 | x | -2 | 1 | i | x | 1 | x | x
CCCc1nnc(NC(=O)Nc2ccc(OC)cc2)s1 | 12 | -1 | 1 | i | 2 | -1 | x | x
O=C(CCCN1C(=O)/C(=C/c2cccc(Br)c2)SC1=S)NCCCN1CCOCC1 | 15 | 3 | 2 | i | 0 | 10 | x | x
CCc1ccc2[nH]c(O)c(N=Nc3nc(-c4ccccc4)cs3)c2c1 | -6 | 14 | 33* | i | 43* | 8 | 26* | 40*
O=C(Nc1cccc(Cl)c1)NC1CCS(=O)(=O)C1 (stereo not given) | -14 | 4 | -2 | i | 0 | -6 | x | x
Cc1cc(C)n(-c2cc(Cl)ccc2[N+](=O)[O-])n1 | 12 | 1 | 1 | i | 1 | -5 | x | x
Cc1ccc(/C=C(\C#N)C(=O)NC(C)C)o1 | 3 | 1 | 2 | i | 1 | -3 | x | x
Cc1ccc(S(=O)(=O)NC(=O)Nc2ccc(Cl)cn2)cc1 | 1 | 0 | 1 | i | -6 | -1 | x | x
CCc1nnc(NS(=O)(=O)c2ccc(Nc3ccc([N+](=O)[O-])c4nonc34)cc2)s1 | 5 | 38* | 28 | i | 27* | 2 | 33* | 49*
COc1ccc(CN2C(=O)c3ccccc3C(/C=N/OCc3ccc(Cl)cc3)C2=O)cc1 (stereo not given) | -8 | 2 | -40 | i | 43* | -3 | 65* | 75*
COC(=O)c1sc2cc([N+](=O)[O-])cc(SCC(C)C)c2c1N | 20 | 29 | 78 | x | 43* | 21 | 29* | 41*
CC1=NN(c2ccccc2)C(=O)/C1=C\C=C1\N(C)c2ccccc2C1(C)C | 1 | 70* | 27 | x | 61* | 33 | 51* | 64*
CCN1C/C(=C/c2ccc(N3CCOCC3)cc2)C(=O)/C(=C/c2ccc(N3CCOCC3)cc2)C1 | -7 | 1 | -29 | x | 99* | 33 | 97* | 93*
O=C(NCc1ccccc1)/C(=C/c1ccc(OC(F)F)cc1)c1ccccc1 | -24 | 2 | 3 | i | -4 | 2 | x | x
COc1ccc2cc(C#N)c(SCC(=O)N3CCCC3)nc2c1 | -11 | 0 | -27 | i | 4 | 2 | x | x
SMILES | SUMO HTRF inh | HNF4A DNA FP | SENP1 FRET inh | Rpn11 block | TPT1 inh | CSN deneddyl inh | caTPT1 confirm | RNase T1 counter
CC(NCc1ccco1)C(=O)N1CCc2ccccc2C1 (stereo not given) | -14 | 1 | -1 | i | -5 | -6 | x | x
Cc1cc(C)c2c(=O)n(CC(=O)N3CCC(Cc4ccccc4)CC3)sc2n1 | 3 | x | x | x | x | x | x | x
COc1ccc(C2CC(c3cccs3)=NN2c2ccc(C=O)cc2)cc1 (stereo not given) | 19 | x | x | x | 65* | x | 67* | 72*
CCn1c2ccccc2c2cc(NC(=O)c3ccc(=O)oc3)ccc21 | 36 | 23 | -33 | i | 63* | 20 | 34* | 37*
CCOc1ccccc1C(=O)OCC(=O)NCC1CCCO1 (stereo not given) | x | 1 | 3 | i | x | -8 | x | x
O=C1CC(=O)N(Cc2cccs2)C(=O)N1 | 23 | 7 | -11 | i | 62* | 12 | 16 | 23*
CCCn1c(=C(C#N)C#N)s/c(=C2\C=Cc3ccccc3N2CC)c1=O | 1 | -14 | 15 | i | x | -8 | x | x
CCCCN(C=O)c1c(CC)nc2ccc(C(=O)NCc3ccccc3OC)cn12 | x | 3 | 2 | i | x | -5 | x | x
Cn1cccc1/C=C1\SC(=S)N(NC(=O)c2ccccc2Cl)C1=O | -20 | 69* | -77 | x | 87* | 44* | 88* | 106*
CCN(CC)c1ccc(/C=C/C(=O)c2ccc(Br)cc2)cc1 | 7 | -4 | -25 | x | 97* | -92 | 94* | 96*
CC(=Nc1cccc(C)c1)c1sc2ccccc2c1O | -3 | 16 | -22 | i | 42* | 9 | 68* | 80*
CCOc1ccc(/C=C/C(=O)c2c(O)cc(C)oc2=O)cc1 | 22 | 1 | -36 | i | 45* | 4 | 11 | 10
COc1cc(/C=N/NC(=O)CC#N)cc(Br)c1O | -3 | -2 | -7 | i | 27* | 1 | 16 | 19
CC1(C)CC(=O)C2=C(C1)Nc1ccccc1NC2 | 23 | 1 | -35 | i | -12 | -11 | x | x
COc1ccc(OC)c(/C=C2\Oc3cc(OCC(=O)N4CCC(C(=O)O)CC4)ccc3C2=O)c1 | 12 | 3 | -17 | i | 29* | 2 | 48* | 57*
CSc1ncc(Cl)c(C(=O)Nc2cccnc2)n1 | 20 | 0 | -1 | i | 1 | -1 | x | x
CCOC(=O)c1c(NC(=O)C(C)Sc2cccc[n+]2[O-])sc2c1CCN(Cc1ccccc1)C2 (stereo not given) | 6 | 4 | -25 | i | 71* | 10 | 77* | 86*
CCN1CCc2c(sc(NC(=O)CN3C(=O)c4ccccc4C3=O)c2C(N)=O)C1 | -7 | 0 | -116 | i | 1 | 3 | x | x
COc1cccc(/C=C/C(=O)OCC(=O)NCc2ccc3c(c2)OCO3)c1 | x | 5 | 3 | i | x | -3 | x | x
